Our source for the Cures and ILS values is ChEMBL document CHEMBL1122207, “Antitumor agents. 2. Bisguanylhydrazones of anthracene-9,10-dicarboxaldehydes” (1982).

The structures appear in SMILES notation.

Type in all cases: functional
For test [1], the species on record is Mus musculus. The test is described as follows: Number of survivors of the total treated mice with B-16 melanoma, at 60 days. The gist of the method: (§1)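 BDF1 mice were implanted ip with a homogenate from 0.05 g of B-16 melanoma and dosed ip on days 1-9. Cures are survivors over total at 60 days.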
The species named for test [2] is Mus musculus. As to the kind of experiment: Anticancer activity measured as the number of survivors of the total treated mice with P-388 leukemia at 30 days. The gist of the method: (§2)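 BDF1 or CDF1 mice given 10^6 ascitic P-388 leukemia cells ip, then treated ip on days 1, 5 and 9. Cures are survivors over total treated at 30 days.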
The test system of test [3] is Mus musculus. The test is described as follows: Percent increase in median life span of BDF1 mice with P-388 leukemia at dose 6.25 mg/kg administered intraperitoneally. As to conditions: BDF1, P388, ip, route intraperitoneal.
The test system of test [4] is Mus musculus. The test is described as follows: Percent increase in median life span of BDF1 mice with B-16 melanoma at dose 3.00 mg/kg administered intraperitoneally. The note with it: BDF1, B16, ip, route intraperitoneal. Put shortly: (§3)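 BDF1 mice were implanted ip with a homogenate from 0.05 g of B-16 melanoma. Ip dosing ran on days 1-9, starting 24 h after implant, in dose-response studies following NCI protocols. The read-out was percent increase in life span (ILS). T/C ≥125% was taken as significant.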

Test [5] concerns Mus musculus. The test is described as follows: Percent increase in median life span of BDF1 mice with P-388 leukemia at dose 160 mg/kg administered intraperitoneally. The note with it: BDF1, P388, ip, route intraperitoneal.
The subject of test [6] is Mus musculus. The test is described as follows: Percent increase in median life span of BDF1 mice with B-16 melanoma at dose 3.1 mg/kg administered intraperitoneally. The note with it: BDF1, B16, ip, route intraperitoneal. The gist of the method:
as §3

The species entered for test [7] is Mus musculus. The test is described as follows: Cures is the number of survivors of the total treated mice (10) with B-16 melanoma, at 60 days. Put shortly: as §1
In test [8] the test system is Mus musculus. The test is described as follows: Percent increase in median life span of BDF1 mice with B-16 melanoma at dose 6.25 mg/kg administered intraperitoneally. The note with it: BDF1, B16, ip, route intraperitoneal. Put shortly:
as §3

The subject of test [9] is Mus musculus. The test is described as follows: Percent increase in median life span of BDF1 mice with P-388 leukemia at dose 3.1 mg/kg administered intraperitoneally. As to conditions: BDF1, P388, ip, route intraperitoneal.
For test [10], the system named is Mus musculus. As to the kind of experiment: Percent increase in median life span of BDF1 mice with P-388 leukemia at dose 225 mg/kg administered intraperitoneally. The note with it: BDF1, P388, ip, route intraperitoneal.
For test [11], the species on record is Mus musculus. The test is described as follows: Cures is the number of survivors of the total treated mice (20) with B-16 melanoma, at 60 days. The gist of the method: as §1
The species entered for test [12] is Mus musculus. The test is described as follows: Cures is the number of survivors of the total treated mice (6) with P-388 leukemia, at 30 days. The gist of the method: as §2
The species named for test [13] is Mus musculus. As to the kind of experiment: Cures is the number of survivors of the total treated animals (12 mice) with P-388 leukemia, at 30 days. The gist of the method: as §2
The species entered for test [14] is Mus musculus. The test is described as follows: Cures is the number of survivors of the total treated mice (8) with Colon 26, at 60 days.
The subject of test [15] is Mus musculus. The test is described as follows: Percent increase in median life span of BDF1 mice with Colon 26 at dose 12.5 mg/kg administered intraperitoneally; 1, 5, 9 days of ip treatment relative to tumor inoculation. The note with it: BDF1, Colon 26, ip, 216 h, route intraperitoneal.
In test [16] the test system is Mus musculus. The test is described as follows: Percent increase in median life span of BDF1 mice with P-388 leukemia at dose 50 mg/kg administered intraperitoneally; range 25-91%; range 25-91%, 1, 5, 9 days of ip treatment relative to tumor inoculation. The note with it: BDF1, P388, ip, 216 h, route intraperitoneal. Put shortly: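 BDF1 or CDF1 mice given 10^6 ascitic leukemia cells ip, then dosed ip on days 1, 5 and 9. Read-out is percent increase in life span versus untreated controls. Cures were scored as survivors/total at 30 days; when cures reached 50% or more, the run was extended until a specific ILS could be calculated. T/C ≥125% counted as significant.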

Test [17] has as its system Mus musculus. As to the kind of experiment: Percent increase in median life span of BDF1 mice with B-16 melanoma at dose 6 mg/kg administered intraperitoneally; range 100-167; 1-9 days of ip treatment relative to tumor inoculation. The note with it: BDF1, B16, ip, route intraperitoneal. Put shortly: as §3
The test system of test [18] is Mus musculus. The test is described as follows: Percent increase in median life span of BDF1 mice with advanced L-1210 leukemia administered intraperitoneally; treatment day +2 ip.
Test [19] relates to Mus musculus. The test is described as follows: Percent increase in median life span of BDF1 mice with advanced P-388 leukemia at dose 25 mg/kg administered intraperitoneally; 4, 8, 12 days of ip treatment relative to tumor inoculation. As to conditions: P388, ip, 288 h, route intraperitoneal.

Turning to `Br.Br.CN(C)CC/N=C(\S)N/N=C/c1c2ccccc2c(/C=N/N/C(S)=N/CCN(C)C)c2ccccc12`, the Cures in test [1] and in [2] was 0 in each case. Further, the ILS at 6.25 mg/kg in test [3] was found to be 106%. This molecule yielded an ILS at 3 mg/kg in test [4] of 47%.

`Cc1cc2c(/C=N/NC3=NCCN3)c3ccccc3c(/C=N/NC3=NCCN3)c2cc1C.Cl.Cl`: the Cures in test [1] and in test [2] was 0 in each case. The molecule also came in with an ILS at 160 mg/kg in test [5] of 77%. Moreover, the ILS at 3.1 mg/kg in test [6] stood at 76%.

For the molecule `CCc1ccc2c(/C=N/NC3=NCCN3)c3ccccc3c(/C=N/NC3=NCCN3)c2c1.Cl.Cl`, the values for the Cures in test [2] and in [7] were 0 and 1, respectively. In addition, the ILS at 6.25 mg/kg in test [8] worked out at 97%. In test [9], this molecule showed an ILS at 3.1 mg/kg of 64%.

The molecule `C(=N\NC1=NCCN1)/C1c2ccccc2C(/C=N/NC2=NCCN2)c2cc3ccccc3cc21` (configuration not stated) showed an ILS at 225 mg/kg in test [10] of 105%.

Regarding `Cl.Cl.N=C(NCc1ccco1)N/N=C/c1c2ccccc2c(/C=N/NC(=N)NCc2ccco2)c2ccccc12`, the Cures in test [11] is 6; in [12], 0; in test [13], 0; in test [14], 0. For the same molecule, in test [15], the ILS at 12.5 mg/kg stood at 109%. In test [16], the ILS at 50 mg/kg was determined as 91%. The same molecule returned an increase in life span (ILS) at 6 mg/kg in test [17] of 167%. In addition, the ILS in [18] is reported as less than 25%. The increase in lifespan (ILS) at 25 mg/kg in [19] came out at 56%.
